Measurements: PubChem BioAssay
Active and inactive are the calls of the source.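 The calls were made as follows, unless noted: active = potentiation averaged over duplicate wells exceeding buffer-only control mean by more than 3 SD; inactive = the rest.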

Columns and labels:
[1] = nonspecific flux increase, KCNQ1-free cells – parental CHO cells, counter-screen for KCNQ1 potentiator project (AID 493006;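 active = duplicate-averaged activation above buffer control mean plus 5 SD of those controls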;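 as to activation: fluorescence ratio of max minus min over baseline after K+ and Tl+ depolarization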); conditions: parental CHO-K1 cells, FluxOR thallium flux, at 10 µM; hits give high values
How it was run: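 Assay system: parental CHO-K1 cells lacking KCNQ1, loaded with FluxOR thallium dye; timing: dye 90 min RT, compound 20 min RT; signal: kinetic thallium-flux fluorescence; repeats: duplicate wells per compound, percent values averaged; benchmarks: buffer and R-L3 controls; reagent: Potassium/thallium depolarization pulse; read-out: fluorescence change ratio scaled 0% buffer, 100% R-L3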

[2] = molecular target: Potassium voltage-gated channel subfamily KQT member 1 (Homo sapiens) (UniProt P51787); assay: enhancement of KCNQ1 channel thallium flux – FluxOR thallium flux, CHO cells, duplicates, confirmation (AID 493007); conditions: KCNQ1 cell line, FluxOR thallium flux fluorescence, at 10 µM; hits give high values, % of reference activator effect, buffer zero;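 as to outcome: cells depolarized by a potassium plus thallium sulfate stimulus after compound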
Sequence of Potassium voltage-gated channel subfamily KQT member 1 (Homo sapiens) (P51787 whole entry, looked up): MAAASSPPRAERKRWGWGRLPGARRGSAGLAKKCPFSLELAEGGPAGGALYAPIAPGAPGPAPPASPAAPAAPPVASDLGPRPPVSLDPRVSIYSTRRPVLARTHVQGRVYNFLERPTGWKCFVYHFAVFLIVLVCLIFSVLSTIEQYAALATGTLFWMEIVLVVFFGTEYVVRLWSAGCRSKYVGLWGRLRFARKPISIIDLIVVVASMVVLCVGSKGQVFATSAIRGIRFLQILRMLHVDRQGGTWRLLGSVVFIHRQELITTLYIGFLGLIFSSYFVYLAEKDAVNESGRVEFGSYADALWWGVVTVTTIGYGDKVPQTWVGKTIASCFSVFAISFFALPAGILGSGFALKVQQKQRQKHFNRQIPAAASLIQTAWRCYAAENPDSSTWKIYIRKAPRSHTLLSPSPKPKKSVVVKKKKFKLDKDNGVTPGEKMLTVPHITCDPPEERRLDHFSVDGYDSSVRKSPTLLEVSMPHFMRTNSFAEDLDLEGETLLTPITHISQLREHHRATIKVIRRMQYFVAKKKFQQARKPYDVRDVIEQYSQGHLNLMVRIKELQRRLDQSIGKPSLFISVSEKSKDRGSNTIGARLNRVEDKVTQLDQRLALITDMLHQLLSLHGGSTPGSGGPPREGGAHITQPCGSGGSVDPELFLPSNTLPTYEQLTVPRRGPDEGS
How it was run: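 material = CHO cells stably expressing the KCNQ1 potassium channel | repeats = duplicate wells per compound | measure = percent activation between buffer and R-L3 responses | signal = FluxOR thallium-flux fluorescence, kinetic read | schedule = FluxOR dye loading 90 min, compound exposure 20 min, room temperature | control set = buffer and R-L3 controls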

[3] = molecular target: Potassium voltage-gated channel subfamily KQT member 2 (Rattus norvegicus) (UniProt O88943); assay: KCNQ2 thallium flux enhancement – KCNQ2-CHO-K1 cells, selectivity assay for KCNQ1 potentiator project (AID 493009;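 active = mean duplicate potentiation above the buffer control mean plus 5 SD of buffer wells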;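 also: assay conditions were tuned for KCNQ1 rather than KCNQ2 modulators; signal is max minus min fluorescence divided by baseline after thallium stimulus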); conditions: FluxOR thallium flux fluorescence, at 10 µM; hits give high values, scaled: buffer 0, activator control 100
Sequence of Potassium voltage-gated channel subfamily KQT member 2 (Rattus norvegicus) (O88943 whole entry, looked up): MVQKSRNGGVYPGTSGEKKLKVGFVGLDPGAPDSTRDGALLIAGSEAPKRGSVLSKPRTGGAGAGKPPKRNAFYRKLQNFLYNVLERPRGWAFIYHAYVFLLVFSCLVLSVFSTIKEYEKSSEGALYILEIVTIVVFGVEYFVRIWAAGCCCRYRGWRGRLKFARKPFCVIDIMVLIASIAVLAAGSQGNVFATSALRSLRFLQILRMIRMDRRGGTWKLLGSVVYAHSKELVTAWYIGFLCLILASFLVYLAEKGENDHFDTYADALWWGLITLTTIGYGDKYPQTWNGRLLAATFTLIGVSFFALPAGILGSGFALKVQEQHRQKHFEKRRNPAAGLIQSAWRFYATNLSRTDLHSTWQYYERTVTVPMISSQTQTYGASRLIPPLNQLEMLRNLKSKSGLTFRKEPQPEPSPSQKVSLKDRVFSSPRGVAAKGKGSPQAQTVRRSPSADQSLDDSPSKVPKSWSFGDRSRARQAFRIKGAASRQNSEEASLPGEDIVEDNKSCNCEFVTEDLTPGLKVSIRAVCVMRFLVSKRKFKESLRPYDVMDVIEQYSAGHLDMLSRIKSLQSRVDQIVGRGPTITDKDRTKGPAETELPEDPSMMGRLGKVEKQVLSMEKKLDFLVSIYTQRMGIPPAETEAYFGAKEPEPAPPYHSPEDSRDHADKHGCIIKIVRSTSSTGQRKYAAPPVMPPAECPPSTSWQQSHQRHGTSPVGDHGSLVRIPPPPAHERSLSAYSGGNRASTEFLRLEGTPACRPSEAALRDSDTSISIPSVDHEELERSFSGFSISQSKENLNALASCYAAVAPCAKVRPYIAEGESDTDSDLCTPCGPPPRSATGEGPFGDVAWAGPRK

[4] = molecular target: Potassium voltage-gated channel subfamily KQT member 1 (Homo sapiens) (UniProt P51787); assay: KCNQ1 activators by electrophysiology – IonWorks patch clamp, KCNQ1-CHO cells, orthogonal assay for KCNQ1 potentiator project, confirmation (AID 493184;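 active = current rise at least 3 SD above the untreated control mean in each of two repeat wells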); conditions: automated patch clamp current, at 10 µM; hits give high values
How it was run: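 Assay system – CHO cells carrying KCNQ1 · Medium – pH 7.4 external bath · Probe or stimulus – depolarizing pulse to +40 mV from -90 mV · Compound dosing – one dose, 10 µM final · Measured by – automated perforated-patch electrophysiology · Measure – % potentiation of steady-state current relative to pre-compound · Repeats – two replicates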

Row | SMILES | outcome [1] | outcome [2] | outcome [3] | outcome [4] | activation [1] | potentiation [2] | potentiation [3]
1 | CCN(CC)CC(O)Cn1c2ccccc2c2ccccc21 (stereo not given) | inactive | inactive | inactive | inactive |  |  | 
2 | O=C(/C=C/c1ccc(Br)cc1)NC(=S)Nc1ccc(S(=O)(=O)Nc2nccs2)cc1 | inactive | inactive | inactive | inactive |  |  | 
3 | S=c1[nH]nc(CSc2nc3ccccc3s2)n1C1CCCCC1 |  |  |  | inactive | 142% (active) | 31% (active) | 147% (active)
4 | CCOC(=O)c1c(-c2ccccc2)oc2ccc(O)c(CN3CCN(C)CC3)c12 | inactive | inactive | inactive | inactive |  |  | 
5 | COc1cccc(C2=NOC(C(=O)NCc3cccs3)C2)c1 (stereo not given) | inactive | inactive | inactive | inactive |  |  | 
6 | Cc1cccc(NC(=S)N/N=C(\c2ccccc2)C(C)C)c1 | inactive |  |  | inactive |  | 32% (active) | 152% (active)
7 | COn1c(SCc2ccc(C)cc2C)nc2ccccc2c1=O | inactive | inactive | inactive | inactive |  |  | 
8 | Cc1ccc(OCc2n[nH]c(=S)n2-c2ccc(Br)cc2)cc1 | inactive |  |  | inactive |  | 22.5% (active) | 146% (active)
9 | CN1CCC(Oc2ccccc2Sc2ccc(C(F)(F)F)cc2)CC1 | inactive | inactive | inactive | inactive |  |  | 
10 | O=C1CN(c2nc(-c3cccs3)nc3sc4c(c23)CCCC4)CCN1 |  |  |  | inactive | 259% (active) | 415% (active) | 492% (active)
11 | O=C(c1cccnc1)N1N=C2CCCCCC2C1(O)C(F)(F)F (stereo not given) | inactive | inactive | inactive | inactive |  |  | 
12 | O=C(NCc1ccco1)C1CC(c2ccc(Cl)cc2)=NO1 (stereo not given) | inactive | inactive | inactive | inactive |  |  | 
13 | CC1CCc2c(sc(NS(=O)(=O)c3ccccc3)c2C(=O)OC(C)C)C1 (stereo not given) |  |  |  | inactive | 284% (active) | 156% (active) | 380% (active)
14 | CC(=O)c1ccc(OCc2cc(C(=O)N3CC[C@@H]4CCCC[C@H]4C3)no2)cc1 |  |  |  | inactive | 144% (active) | 49% (active) | 160% (active)
15 | CCCCc1nc2sc3c(SCCN(C)C)ncnc3c2c2c1CCC2 |  |  |  | inactive | 207% (active) | 122% (active) | 183% (active)
16 | Cc1cc2n(n1)SC(Nc1ccc(F)c(Cl)c1)N2 (stereo not given) | inactive | inactive | inactive | inactive |  |  | 
17 | COc1cc(S(=O)(=O)Nc2cccnc2)ccc1Cl |  |  |  | inactive | 200% (active) | 64% (active) | 212% (active)
18 | O=C(CCN1CCCCCC1)Nc1ccc(F)cc1 | inactive | inactive | inactive | inactive |  |  | 
19 | C=CCCCN(Cc1ccccc1)S(=O)(=O)c1ccccc1Br | inactive | inactive | inactive | inactive |  |  | 
20 | O=C(c1ccco1)N1CCN=C1SCc1ccc(F)cc1 | inactive | inactive | inactive | inactive |  |  | 

Row | SMILES | outcome [1] | outcome [2] | outcome [3] | outcome [4] | activation [1] | potentiation [2] | potentiation [3]
21 | O=c1c2ccc(Cl)cc2nc(-c2ccc([N+](=O)[O-])cc2)n1O |  |  |  | inactive | 345% (active) | 90.5% (active) | 428% (active)
22 | O=C(c1cccc(-c2ccccc2F)c1)N1CC[C@@H](N2CCC(O)CC2)[C@H](O)C1 | inactive | inactive | inactive | inactive |  |  | 
23 | CCOC(=O)Cc1csc(NC(=S)NC(=O)c2ccccc2Br)n1 |  |  |  | inactive | 233% (active) | 51% (active) | 239% (active)
24 | NS(=O)(=O)c1ccc(CCNC(=O)COC(=O)c2cc([N+](=O)[O-])ccc2N2CCOCC2)cc1 | inactive | inactive | inactive | inactive |  |  | 
25 | CC(C)CCn1c(=O)c2ccccc2n2c(=S)[nH]nc12 | inactive | inactive | inactive | inactive |  |  | 
26 | Cc1ccc(SCc2[nH]nc3c2C(c2ccco2)C(C#N)=C(N)O3)cc1 (stereo not given) | inactive | inactive | inactive | inactive |  |  | 
27 | Cc1ccc(-c2c(C)n([O-])c3c([n+]2=O)CCCC3)o1 | inactive | inactive | inactive | inactive |  |  | 
28 | Oc1c(Br)cc(Br)cc1C=NCc1ccccc1 |  |  | inactive | inactive | 147% (active) | 21.5% (active) | 
29 | Cc1ccnc(NC(=S)NC(=O)c2cncc(Br)c2)c1 | inactive | inactive | inactive | inactive |  |  | 
30 | Cc1ccc(Cl)cc1N1CCN(C(=O)c2ccc(CN3CCOCC3)cc2)CC1 | inactive | inactive | inactive | inactive |  |  | 
31 | Cc1ccc(Sc2ccc(CN3CCCC3)cc2[N+](=O)[O-])cc1 | inactive | inactive | inactive | inactive |  |  | 
32 | CC1(C)CC2CC(C)(CN2C(=S)NC(=O)c2ccccc2Cl)C1 (stereo not given) |  |  |  | inactive | 341% (active) | 154% (active) | 426% (active)
33 | COc1cc(/C=N/Nc2snc(SC)c2C#N)ccc1O | inactive | inactive | inactive | inactive |  |  | 
34 | CN(C)/C=N/S(=O)(=O)c1cccn1-c1ncc(C(F)(F)F)cc1Cl | inactive | inactive | inactive | inactive |  |  | 
35 | CCOC(=O)c1sc(NC(=S)NC(=O)c2ccco2)nc1C |  |  |  | inactive | 142% (active) | 37% (active) | 157% (active)
36 | CC(=O)c1c(C)[nH]c(C(=O)Nc2cccc(C(F)(F)F)c2)c1C | inactive | inactive | inactive | inactive |  |  | 
37 | Cc1ccccc1-n1cnnc1SCC(=O)N1CCN(c2ccccc2)CC1 |  |  |  | inactive | 200% (active) | 49.5% (active) | 206% (active)
38 | Cc1sc(NC(=O)c2ccccc2)c(C(c2ccc(Cl)cc2)N2CCN(CCO)CC2)c1C (stereo not given) | inactive | inactive | inactive | inactive |  |  | 
39 | CCOC(=O)c1ccc(N2C(=O)c3n[nH]c(C)c3C2c2ccccn2)cc1 (stereo not given) | inactive | inactive | inactive | inactive |  |  | 
40 | CC(=O)Oc1c(-c2ccco2)oc2ccccc2c1=O |  |  |  | inactive | 216% (active) | 31% (active) | 244% (active)

Row | SMILES | outcome [1] | outcome [2] | outcome [3] | outcome [4] | activation [1] | potentiation [2] | potentiation [3]
41 | O=C(CSc1nnnn1-c1ccc(F)cc1)Nc1ccc(N2CCOCC2)c(Cl)c1 | inactive | inactive | inactive | inactive |  |  | 
42 | COc1ccc2c(c1)c(=O)c(C(=O)O)c(-c1ccc3c(c1)OCO3)n2C | inactive | inactive | inactive | inactive |  |  | 
43 | CS(=O)(=O)N1CCN(c2ccccc2NC(=O)CSc2nnc(-c3ccco3)o2)CC1 | inactive | inactive | inactive | inactive |  |  | 
44 | Oc1c(Cl)cc(Cl)cc1C=Nc1ccc2c(c1)OCCO2 |  |  | inactive | inactive | 174% (active) | 25.5% (active) | 
45 | S=c1nc(-c2ccccc2)[nH]c2ccc(Br)cc12 |  |  |  | inactive | 578% (active) | 294% (active) | 602% (active)
46 | COc1ccc2[nH]c3c(c2c1)CCNC3C1CC=C(C)CC1 (stereo not given) | inactive | inactive | inactive | inactive |  |  | 
47 | O=C(c1ccc(COc2ccc(Cl)cc2)o1)N1CCN(Cc2ccc3c(c2)OCO3)CC1 | inactive |  | inactive | inactive |  | 25% (active) | 
48 | NC(=S)Nc1nc2ccccc2s1 |  |  |  | inactive | 165% (active) | 54.5% (active) | 186% (active)
49 | O=C(NC(=S)N1CCN(Cc2ccc3c(c2)OCO3)CC1)c1cccc(Br)c1 |  |  |  | inactive | 314% (active) | 123% (active) | 349% (active)
50 | CC(C)c1nc2sc3c(=S)nc[nH]c3c2c2c1CCC2 |  |  |  | inactive | 247% (active) | 194% (active) | 310% (active)
51 | Cc1ccc(C(=O)N2CCNC(=O)C2CC(=O)Nc2ccc(F)cc2)cc1C (stereo not given) | inactive |  | inactive | inactive |  | 37.5% (active) | 
52 | CCC(NC(=O)CCc1nnc(-c2cc(C)on2)o1)C12CC3CC(CC(C3)C1)C2 (stereo not given) | inactive | inactive | inactive | inactive |  |  | 
53 | CCCCCCCCCCCC(=O)NC(Cc1ccc(OC)c([N+](=O)[O-])c1)C(=O)O (stereo not given) |  |  |  | inactive | 372% (active) | 116% (active) | 349% (active)
54 | CC1Cc2ccccc2N1C(=S)NC(=O)C1(C)CC1(Cl)Cl (stereo not given) |  |  |  | inactive | 236% (active) | 72.5% (active) | 267% (active)
55 | COc1ccccc1C(=O)NNC(=O)C(=O)Nc1cccc(Cl)c1C |  |  |  | inactive | 612% (active) | 206% (active) | 580% (active)
56 | CCNc1nc(NCC)n2c(SCC(=O)Nc3ccc(F)cc3)nnc2n1 | inactive | inactive | inactive | inactive |  |  | 
57 | CCC1CCc2c(sc(NC(=O)C3CC=CCC3C(=O)O)c2C#N)C1 (stereo not given) | inactive | inactive | inactive | inactive |  |  | 
58 | Cc1cc(C)n(CCNS(=O)(=O)c2ccccc2)n1 | inactive | inactive | inactive | inactive |  |  | 
59 | N#CC(c1cccc(Cl)c1)c1ccc2c(C(F)(F)F)cc(C(F)(F)F)nc2n1 (stereo not given) |  |  |  | inactive | 144% (active) | 234% (active) | 298% (active)
60 | O=C(NNC(=O)c1ccc(Cl)c(Cl)c1)c1ccncc1 | inactive |  | inactive | inactive |  | 18.5% (active) | 
